# Measured values reported in ChEMBL document CHEMBL4350987, “Design, synthesis and biological evaluation of novel substituted purine isosters as EGFR kinase inhibitors, with promising pharmacokinetic profile and in vivo efficacy” (Eur J Med Chem, 2019).
# Activity calls are given as the source filed them. No cut-off for these calls is given here.
# Test system: A549
# Assay: Antiproliferative activity against human A549 cells overexpressing EGFR assessed as reduction in cell viability incubated for 72 hrs by MTT assay
# Format: functional, cell-based
# Details: A549, 72 h
# Method in brief: (§1)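 Cells seeded at 5×10^3/well in complete medium (DMEM or RPMI, 10% FBS) and left 24 h at 37 °C, 5% CO2. Compounds added at 0.5–150 μM for 72 h. MTT (0.3 mg/mL in PBS) applied for 3 h, formazan dissolved in DMSO, OD read at 570 nm against 650 nm reference. IC50 from four-parameter logistic fit; three experiments in triplicate.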
row,SMILES,IC50 [µM]
1,CS(=O)(=O)CCNCc1ccc(-c2nc3c(Nc4ccc(OCc5cccc(F)c5)c(Cl)c4)ncnc3[nH]2)o1,33
2,CS(=O)(=O)CCNCc1ccc(-c2ccc3ncnc(Nc4ccc(OCc5cccc(F)c5)c(Cl)c4)c3c2)o1 [LAPATINIB],11

# Test system: MCF7
# Assay: Antiproliferative activity against human MCF7 cells assessed as reduction in cell viability incubated for 72 hrs by MTT assay
# Format: functional, cell-based
# Details: MCF7, 72 h
# Method in brief: as §1
row,SMILES,IC50 [µM]
1,CS(=O)(=O)CCNCc1ccc(-c2nc3c(Nc4ccc(OCc5cccc(F)c5)c(Cl)c4)ncnc3[nH]2)o1,105
2,CS(=O)(=O)CCNCc1ccc(-c2ccc3ncnc(Nc4ccc(OCc5cccc(F)c5)c(Cl)c4)c3c2)o1 [LAPATINIB],95

# Test system: A549
# Assay: Antiproliferative activity against human A549 cells overexpressing EGFR assessed as reduction in cell viability at 1 to 60 uM incubated for 72 hrs by MTT assay
# Format: functional, cell-based
# Details: not given
row,SMILES,inhibition
1,CS(=O)(=O)CCNCc1ccc(-c2nc3c(Nc4ccc(OCc5cccc(F)c5)c(Cl)c4)ncnc3[nH]2)o1,Active

# Test system: not listed separately
# Assay: AUC (1 to 48 hrs) in human A549 cells overexpressing EGFR at 1 uM measured per 0.1 million cells by LC-MS/MS analysis
# Details: a549, 48 h
row,SMILES,AUC [nmol/100.000 cells x h]
1,CS(=O)(=O)CCNCc1ccc(-c2nc3c(Nc4ccc(OCc5cccc(F)c5)c(Cl)c4)ncnc3[nH]2)o1,0.35
2,CS(=O)(=O)CCNCc1ccc(-c2ccc3ncnc(Nc4ccc(OCc5cccc(F)c5)c(Cl)c4)c3c2)o1 [LAPATINIB],1.06

# Target: Receptor tyrosine-protein kinase erbB-2 (Homo sapiens) (UniProt P04626)
# Assay: Inhibition of human recombinant GST-tagged HER2 (catalytic domain 676 to end residues) autophosphorylation expressed in baculovirus infected Sf9 cells using poly( Glu, Tyr) 4:1 as substrate at 10 uM incubated for 60 mins by ELISA relative to control
# Details: not given
# Method in brief: (§2)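 Wells coated with poly-Glu,Tyr (4:1), 20 µg/well overnight at 4 °C, then blocked with 5% BSA. GST-HER2 added at 200 ng/mL final in HEPES/NaCl/NaVO₄/BSA buffer. Reaction started with ATP spanning Km plus 10 mM MnCl₂ final, run 60 min at 37 °C, stopped with EDTA. Phosphotyrosine detected with HRP anti-pTyr and ABTS at 405 nm; triplicate.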
# Sequence of Receptor tyrosine-protein kinase erbB-2 (Homo sapiens) (P04626 whole entry, the tested form may be a part): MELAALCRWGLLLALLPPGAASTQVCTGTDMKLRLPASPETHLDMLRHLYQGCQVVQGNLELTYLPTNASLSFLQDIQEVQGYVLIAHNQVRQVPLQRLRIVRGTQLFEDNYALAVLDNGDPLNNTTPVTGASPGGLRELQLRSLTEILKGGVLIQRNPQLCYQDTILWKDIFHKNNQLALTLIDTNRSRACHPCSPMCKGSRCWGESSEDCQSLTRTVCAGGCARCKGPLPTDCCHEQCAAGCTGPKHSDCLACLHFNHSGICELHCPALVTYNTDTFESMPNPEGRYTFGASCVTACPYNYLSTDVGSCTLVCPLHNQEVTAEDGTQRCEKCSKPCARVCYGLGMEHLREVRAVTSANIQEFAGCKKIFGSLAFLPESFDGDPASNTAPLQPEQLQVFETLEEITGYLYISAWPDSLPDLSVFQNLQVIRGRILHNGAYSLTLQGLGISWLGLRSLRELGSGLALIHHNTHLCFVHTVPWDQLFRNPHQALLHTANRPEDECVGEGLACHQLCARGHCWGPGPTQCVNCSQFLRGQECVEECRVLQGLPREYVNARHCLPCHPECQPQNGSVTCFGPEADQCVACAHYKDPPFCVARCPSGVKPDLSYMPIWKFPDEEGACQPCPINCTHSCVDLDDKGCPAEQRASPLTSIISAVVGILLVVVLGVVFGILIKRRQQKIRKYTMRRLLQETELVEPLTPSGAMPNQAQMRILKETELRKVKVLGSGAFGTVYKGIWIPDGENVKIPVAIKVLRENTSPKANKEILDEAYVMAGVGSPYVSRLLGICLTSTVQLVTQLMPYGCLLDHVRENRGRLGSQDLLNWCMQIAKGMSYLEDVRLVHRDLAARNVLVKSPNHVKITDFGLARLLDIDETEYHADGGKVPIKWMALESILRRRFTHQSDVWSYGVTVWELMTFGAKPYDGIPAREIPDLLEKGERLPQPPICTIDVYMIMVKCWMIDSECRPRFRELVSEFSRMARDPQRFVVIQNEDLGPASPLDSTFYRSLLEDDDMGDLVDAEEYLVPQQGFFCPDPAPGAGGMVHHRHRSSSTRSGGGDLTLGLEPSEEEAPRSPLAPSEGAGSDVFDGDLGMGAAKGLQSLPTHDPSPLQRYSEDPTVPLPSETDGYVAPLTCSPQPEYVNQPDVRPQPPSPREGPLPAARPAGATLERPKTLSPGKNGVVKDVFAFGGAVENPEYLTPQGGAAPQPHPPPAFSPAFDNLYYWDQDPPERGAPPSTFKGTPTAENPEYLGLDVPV
row,SMILES,inhibition [%]
1,CS(=O)(=O)CCNCc1ccc(-c2nc3c(Nc4ccc(OCc5cccc(F)c5)c(Cl)c4)ncnc3[nH]2)o1,32
2,CS(=O)(=O)CCNCc1ccc(-c2ccc3ncnc(Nc4ccc(OCc5cccc(F)c5)c(Cl)c4)c3c2)o1 [LAPATINIB],97

# Test system: NCI-H1975
# Assay: Antiproliferative activity against human NCI-H1975 cells assessed as reduction in cell viability incubated for 72 hrs by MTT assay
# Format: functional, cell-based
# Details: NCI-H1975, 72 h
# Method in brief: as §1
row,SMILES,IC50 [µM]
1,CS(=O)(=O)CCNCc1ccc(-c2nc3c(Nc4ccc(OCc5cccc(F)c5)c(Cl)c4)ncnc3[nH]2)o1,30
2,CS(=O)(=O)CCNCc1ccc(-c2ccc3ncnc(Nc4ccc(OCc5cccc(F)c5)c(Cl)c4)c3c2)o1 [LAPATINIB],9

# Target: Receptor tyrosine-protein kinase erbB-2 (Homo sapiens) (UniProt P04626)
# Assay: Inhibition of human recombinant GST-tagged HER2 (catalytic domain 676 to end residues) autophosphorylation expressed in baculovirus infected Sf9 cells using poly( Glu, Tyr) 4:1 as substrate at 1 uM incubated for 60 mins by ELISA relative to control
# Details: not given
# Method in brief: as §2
row,SMILES,inhibition [%]
1,CS(=O)(=O)CCNCc1ccc(-c2nc3c(Nc4ccc(OCc5cccc(F)c5)c(Cl)c4)ncnc3[nH]2)o1,28
2,CS(=O)(=O)CCNCc1ccc(-c2ccc3ncnc(Nc4ccc(OCc5cccc(F)c5)c(Cl)c4)c3c2)o1 [LAPATINIB],86

# Test system: not listed separately
# Assay: Drug concentration in NOD/SCID mouse blood xenografted with human A549 cells overexpressing EGFR at 86 micromol/kg, po administered once daily for 27 days and measured at day 27 at 2 hrs after last administered dose by LC-MS/MS analysis
# Format: ADME, organism-based
# Details: 86 µmol/kg, read-out: Ct
# Method in brief: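 A549 xenografts in NOD/SCID mice dosed orally once daily for 27 days, vehicle 0.5% carboxymethyl cellulose: 0.1% Tween 80 in water. Blood collected 2 h after the final dose on day 27, with animals euthanized under isoflurane. Drug level quantified by LC-MS/MS.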
row,SMILES,concentration at 2 h [nM]
1,CS(=O)(=O)CCNCc1ccc(-c2ccc3ncnc(Nc4ccc(OCc5cccc(F)c5)c(Cl)c4)c3c2)o1 [LAPATINIB],2810

# Test system: not listed separately
# Assay: Cmax in C57BL/6N mouse at 34 micromol/kg, po measured upto 24 hrs by LC-MS/MS analysis
# Format: ADME, organism-based
# Set-up: route oral
# Details: in vivo, 34 µmol/kg
# Method in brief: (§3)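 Male C57BL/6N mice, 10-12 weeks old, n = 5 per group, fasted overnight, single oral gavage dose in 0.5% carboxymethyl cellulose: 0.1% Tween 80 in water. Serial tail bleeds of 10 μL at 0.25, 0.5, 1, 2, 4, 6, 8 and 24 h into 0.1 M citric acid pH 4.5, stored at -80 °C. Samples processed by protein precipitation and evaporation, then quantified in blood by LC-MS/MS.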
row,SMILES,Cmax [nM]
1,CS(=O)(=O)CCNCc1ccc(-c2nc3c(Nc4ccc(OCc5cccc(F)c5)c(Cl)c4)ncnc3[nH]2)o1,70
2,CS(=O)(=O)CCNCc1ccc(-c2ccc3ncnc(Nc4ccc(OCc5cccc(F)c5)c(Cl)c4)c3c2)o1 [LAPATINIB],1470

# Test system: A549
# Assay: Antitumor activity against human A549 cells overexpressing EGFR xenografted in NOD/SCID mouse assessed as tumor volume at 86 micromol/kg, po administered once daily for 27 days measured at day 27 at 2 hrs after last administered dose (reference value: 1869 +/- 134 mm3)
# Format: functional
# Details: not given
# Method in brief: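 NOD/SCID mice (n=4 per group, 2 male, 2 female) injected in each flank with 5×10⁶ A549 cells in DMEM, 10% FBS. Daily oral dosing started at about 150–160 mm³ tumors; vehicle 0.5% carboxymethyl cellulose: 0.1% Tween 80 in water. Caliper measurements every three days, V = π×D×d²/6. Body weight and signs of discomfort monitored. Study ended day 27, 2 h post last dose.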
row,SMILES,Activity [mm3]
1,CS(=O)(=O)CCNCc1ccc(-c2ccc3ncnc(Nc4ccc(OCc5cccc(F)c5)c(Cl)c4)c3c2)o1 [LAPATINIB],1338

# Test system: not listed separately
# Assay: Drug uptake in human A549 cells overexpressing EGFR at 1 uM measured after 48 hrs by LC-MS/MS analysis
# Format: ADME, cell-based
# Details: a549, 48 h
# Method in brief: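 A549 cells plated at 1.5×10^5 cells/well and exposed to 1 µM compound for 1, 4, 8, 24 and 48 h. Cells washed twice with ice-cold PBS, then lysed. Intracellular amount measured by LC-MS/MS against standard curves with a stable internal standard.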
row,SMILES,Drug uptake
1,CS(=O)(=O)CCNCc1ccc(-c2nc3c(Nc4ccc(OCc5cccc(F)c5)c(Cl)c4)ncnc3[nH]2)o1,"0.01 nmol/100,000 cells"
2,CS(=O)(=O)CCNCc1ccc(-c2ccc3ncnc(Nc4ccc(OCc5cccc(F)c5)c(Cl)c4)c3c2)o1 [LAPATINIB],"0.02 nmol/100,000 cells"

# Test system: not listed separately
# Assay: AUC (0 to 24 hrs) in C57BL/6N mouse at 34 micromol/kg, po measured upto 24 hrs by LC-MS/MS analysis
# Format: ADME, organism-based
# Set-up: time < 24 hr, route oral
# Details: in vivo, 34 µmol/kg
# Method in brief: as §3
row,SMILES,AUC(0-t) at 24 h [µM·h]
1,CS(=O)(=O)CCNCc1ccc(-c2nc3c(Nc4ccc(OCc5cccc(F)c5)c(Cl)c4)ncnc3[nH]2)o1,0.87
2,CS(=O)(=O)CCNCc1ccc(-c2ccc3ncnc(Nc4ccc(OCc5cccc(F)c5)c(Cl)c4)c3c2)o1 [LAPATINIB],6.7

# Target: Receptor tyrosine-protein kinase erbB-2 (Homo sapiens) (UniProt P04626)
# Assay: Inhibition of HER2 autophosphorylation in human HCC1954 cells overexpressing HER2 at 0.02 to 2 uM incubated for 1 hr by Western blot analysis
# Format: cell-based
# Details: not given
# Method in brief: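 HCC-1954 cells at 60-70% confluence exposed to 0.02 and 2 μM compound for 1 h, then lysed in RIPA with protease inhibitors. About 10 µg protein separated by SDS-PAGE and blotted to PVDF. Phospho- and total HER2 antibodies at 1:1000, HRP secondaries, ECL read-out; β-actin used for normalization.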
row,SMILES,inhibition
1,CS(=O)(=O)CCNCc1ccc(-c2ccc3ncnc(Nc4ccc(OCc5cccc(F)c5)c(Cl)c4)c3c2)o1 [LAPATINIB],Active

# Test system: HCC1954
# Assay: Antiproliferative activity against human HCC1954 cells overexpressing HER2 assessed as reduction in cell viability incubated for 72 hrs by MTT assay
# Format: functional, cell-based
# Details: HCC1954, 72 h
# Method in brief: as §1
row,SMILES,IC50 [µM]
1,CS(=O)(=O)CCNCc1ccc(-c2nc3c(Nc4ccc(OCc5cccc(F)c5)c(Cl)c4)ncnc3[nH]2)o1,14
2,CS(=O)(=O)CCNCc1ccc(-c2ccc3ncnc(Nc4ccc(OCc5cccc(F)c5)c(Cl)c4)c3c2)o1 [LAPATINIB],5

# Test system: HCC1954
# Assay: Antiproliferative activity against human HCC1954 cells overexpressing HER2 assessed as reduction in cell viability at 1 to 60 uM incubated for 72 hrs by MTT assay
# Format: functional, cell-based
# Details: not given
row,SMILES,inhibition
1,CS(=O)(=O)CCNCc1ccc(-c2nc3c(Nc4ccc(OCc5cccc(F)c5)c(Cl)c4)ncnc3[nH]2)o1,Active

# Test system: not listed separately
# Assay: Tmax in C57BL/6N mouse at 34 micromol/kg, po measured upto 24 hrs by LC-MS/MS analysis
# Format: ADME, organism-based
# Details: in vivo, 34 µmol/kg
# Method in brief: as §3
row,SMILES,Tmax [h]
1,CS(=O)(=O)CCNCc1ccc(-c2nc3c(Nc4ccc(OCc5cccc(F)c5)c(Cl)c4)ncnc3[nH]2)o1,2
2,CS(=O)(=O)CCNCc1ccc(-c2ccc3ncnc(Nc4ccc(OCc5cccc(F)c5)c(Cl)c4)c3c2)o1 [LAPATINIB],2

# Target: Epidermal growth factor receptor (Homo sapiens) (UniProt P00533)
# Assay: Inhibition of EGFR autophosphorylation in human A549 cells overexpressing EGFR at 1 to 10 uM treated with compound for 10 mins prior to EGF stimulation for 10 mins by Western blot analysis
# Format: cell-based
# Details: not given
# Method in brief: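 A549 cells grown to 60-70% confluence, then serum-starved 24 h. Exposed to compound for 10 min, then stimulated with 100 ng/mL EGF for 10 min at 37 °C and lysed in RIPA with protease inhibitors. About 10 µg protein run on SDS-PAGE, blotted to PVDF. Phospho- and total EGFR probed at 1:1000, HRP secondaries, ECL detection; β-actin for normalization.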
# Sequence of Epidermal growth factor receptor (Homo sapiens) (P00533 whole entry): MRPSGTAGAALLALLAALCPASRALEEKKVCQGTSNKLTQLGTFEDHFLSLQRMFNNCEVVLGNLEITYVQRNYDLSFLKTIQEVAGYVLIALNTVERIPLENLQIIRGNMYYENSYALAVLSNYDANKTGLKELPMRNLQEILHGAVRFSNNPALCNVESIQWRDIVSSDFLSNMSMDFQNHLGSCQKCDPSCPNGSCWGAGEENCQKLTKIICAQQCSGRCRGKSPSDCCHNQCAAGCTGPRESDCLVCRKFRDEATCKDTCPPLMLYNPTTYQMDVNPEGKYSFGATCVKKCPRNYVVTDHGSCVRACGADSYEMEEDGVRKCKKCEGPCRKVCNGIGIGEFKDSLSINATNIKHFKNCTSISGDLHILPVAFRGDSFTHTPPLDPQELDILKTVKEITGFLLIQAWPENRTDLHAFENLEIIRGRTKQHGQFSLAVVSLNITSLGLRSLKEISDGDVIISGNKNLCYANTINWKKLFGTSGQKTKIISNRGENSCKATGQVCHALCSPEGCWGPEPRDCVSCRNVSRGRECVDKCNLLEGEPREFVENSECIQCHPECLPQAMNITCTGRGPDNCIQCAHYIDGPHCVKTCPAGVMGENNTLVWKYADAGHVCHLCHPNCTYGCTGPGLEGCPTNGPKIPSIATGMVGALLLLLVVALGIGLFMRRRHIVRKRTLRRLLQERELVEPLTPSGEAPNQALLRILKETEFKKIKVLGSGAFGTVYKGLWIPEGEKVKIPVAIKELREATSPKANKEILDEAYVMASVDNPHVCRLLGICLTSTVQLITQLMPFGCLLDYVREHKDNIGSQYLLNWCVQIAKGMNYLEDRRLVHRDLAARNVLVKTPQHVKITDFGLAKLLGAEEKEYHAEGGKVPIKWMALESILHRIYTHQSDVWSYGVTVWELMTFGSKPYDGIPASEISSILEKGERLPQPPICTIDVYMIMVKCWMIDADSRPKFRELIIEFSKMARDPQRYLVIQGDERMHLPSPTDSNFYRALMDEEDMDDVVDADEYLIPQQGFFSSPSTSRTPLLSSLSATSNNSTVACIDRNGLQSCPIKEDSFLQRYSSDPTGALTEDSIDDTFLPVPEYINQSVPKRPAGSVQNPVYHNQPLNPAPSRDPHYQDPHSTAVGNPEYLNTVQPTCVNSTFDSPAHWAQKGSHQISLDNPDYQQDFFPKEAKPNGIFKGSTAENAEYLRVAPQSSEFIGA
row,SMILES,inhibition
1,CS(=O)(=O)CCNCc1ccc(-c2nc3c(Nc4ccc(OCc5cccc(F)c5)c(Cl)c4)ncnc3[nH]2)o1,Active
